Legend:
Acetyl-CoA carboxylase 2 = Acetyl-CoA carboxylase 2 (Homo sapiens, UniProt O00763); test: Inhibition of human recombinant ACC 2 expressed in baculovirus expression system by FAS-coupled assay
In short: (§1)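 Recombinant human ACC1 or ACC2 (baculovirus-expressed, purified), 2-4.5 nM, preincubated 10 min with compound in DMSO and FAS (1 µg/assay) in 50 mM HEPES pH 7.5, 10 mM sodium citrate, 20 mM MgCl2, 6 mM NaHCO3. Substrate mix then added: 2.4 µM [3H]acetyl-CoA, 47.6 µM acetyl-CoA, 100 µM NADPH, 0.125 mM ATP. Run 30 min at room temperature, stopped with EDTA. [3H]palmitic acid counted on phospholipid FlashPlate. IC50 averaged from 2–4 experiments.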

Acetyl-CoA carboxylase 1 = Acetyl-CoA carboxylase 1 (Homo sapiens, UniProt Q13085); test: Inhibition of human recombinant ACC 1 expressed in baculovirus expression system by FAS-coupled assay; in short: as §1
Homo sapiens [1] = organism: Homo sapiens; test: Selectivity ratio of IC50 for human ACC 1 to IC50 for human ACC 2
Homo sapiens [2] = organism: Homo sapiens; test: Selectivity ratio of IC50 for human ACC 2 to IC50 for human ACC 1

Chain of Acetyl-CoA carboxylase 2 (O00763 whole entry): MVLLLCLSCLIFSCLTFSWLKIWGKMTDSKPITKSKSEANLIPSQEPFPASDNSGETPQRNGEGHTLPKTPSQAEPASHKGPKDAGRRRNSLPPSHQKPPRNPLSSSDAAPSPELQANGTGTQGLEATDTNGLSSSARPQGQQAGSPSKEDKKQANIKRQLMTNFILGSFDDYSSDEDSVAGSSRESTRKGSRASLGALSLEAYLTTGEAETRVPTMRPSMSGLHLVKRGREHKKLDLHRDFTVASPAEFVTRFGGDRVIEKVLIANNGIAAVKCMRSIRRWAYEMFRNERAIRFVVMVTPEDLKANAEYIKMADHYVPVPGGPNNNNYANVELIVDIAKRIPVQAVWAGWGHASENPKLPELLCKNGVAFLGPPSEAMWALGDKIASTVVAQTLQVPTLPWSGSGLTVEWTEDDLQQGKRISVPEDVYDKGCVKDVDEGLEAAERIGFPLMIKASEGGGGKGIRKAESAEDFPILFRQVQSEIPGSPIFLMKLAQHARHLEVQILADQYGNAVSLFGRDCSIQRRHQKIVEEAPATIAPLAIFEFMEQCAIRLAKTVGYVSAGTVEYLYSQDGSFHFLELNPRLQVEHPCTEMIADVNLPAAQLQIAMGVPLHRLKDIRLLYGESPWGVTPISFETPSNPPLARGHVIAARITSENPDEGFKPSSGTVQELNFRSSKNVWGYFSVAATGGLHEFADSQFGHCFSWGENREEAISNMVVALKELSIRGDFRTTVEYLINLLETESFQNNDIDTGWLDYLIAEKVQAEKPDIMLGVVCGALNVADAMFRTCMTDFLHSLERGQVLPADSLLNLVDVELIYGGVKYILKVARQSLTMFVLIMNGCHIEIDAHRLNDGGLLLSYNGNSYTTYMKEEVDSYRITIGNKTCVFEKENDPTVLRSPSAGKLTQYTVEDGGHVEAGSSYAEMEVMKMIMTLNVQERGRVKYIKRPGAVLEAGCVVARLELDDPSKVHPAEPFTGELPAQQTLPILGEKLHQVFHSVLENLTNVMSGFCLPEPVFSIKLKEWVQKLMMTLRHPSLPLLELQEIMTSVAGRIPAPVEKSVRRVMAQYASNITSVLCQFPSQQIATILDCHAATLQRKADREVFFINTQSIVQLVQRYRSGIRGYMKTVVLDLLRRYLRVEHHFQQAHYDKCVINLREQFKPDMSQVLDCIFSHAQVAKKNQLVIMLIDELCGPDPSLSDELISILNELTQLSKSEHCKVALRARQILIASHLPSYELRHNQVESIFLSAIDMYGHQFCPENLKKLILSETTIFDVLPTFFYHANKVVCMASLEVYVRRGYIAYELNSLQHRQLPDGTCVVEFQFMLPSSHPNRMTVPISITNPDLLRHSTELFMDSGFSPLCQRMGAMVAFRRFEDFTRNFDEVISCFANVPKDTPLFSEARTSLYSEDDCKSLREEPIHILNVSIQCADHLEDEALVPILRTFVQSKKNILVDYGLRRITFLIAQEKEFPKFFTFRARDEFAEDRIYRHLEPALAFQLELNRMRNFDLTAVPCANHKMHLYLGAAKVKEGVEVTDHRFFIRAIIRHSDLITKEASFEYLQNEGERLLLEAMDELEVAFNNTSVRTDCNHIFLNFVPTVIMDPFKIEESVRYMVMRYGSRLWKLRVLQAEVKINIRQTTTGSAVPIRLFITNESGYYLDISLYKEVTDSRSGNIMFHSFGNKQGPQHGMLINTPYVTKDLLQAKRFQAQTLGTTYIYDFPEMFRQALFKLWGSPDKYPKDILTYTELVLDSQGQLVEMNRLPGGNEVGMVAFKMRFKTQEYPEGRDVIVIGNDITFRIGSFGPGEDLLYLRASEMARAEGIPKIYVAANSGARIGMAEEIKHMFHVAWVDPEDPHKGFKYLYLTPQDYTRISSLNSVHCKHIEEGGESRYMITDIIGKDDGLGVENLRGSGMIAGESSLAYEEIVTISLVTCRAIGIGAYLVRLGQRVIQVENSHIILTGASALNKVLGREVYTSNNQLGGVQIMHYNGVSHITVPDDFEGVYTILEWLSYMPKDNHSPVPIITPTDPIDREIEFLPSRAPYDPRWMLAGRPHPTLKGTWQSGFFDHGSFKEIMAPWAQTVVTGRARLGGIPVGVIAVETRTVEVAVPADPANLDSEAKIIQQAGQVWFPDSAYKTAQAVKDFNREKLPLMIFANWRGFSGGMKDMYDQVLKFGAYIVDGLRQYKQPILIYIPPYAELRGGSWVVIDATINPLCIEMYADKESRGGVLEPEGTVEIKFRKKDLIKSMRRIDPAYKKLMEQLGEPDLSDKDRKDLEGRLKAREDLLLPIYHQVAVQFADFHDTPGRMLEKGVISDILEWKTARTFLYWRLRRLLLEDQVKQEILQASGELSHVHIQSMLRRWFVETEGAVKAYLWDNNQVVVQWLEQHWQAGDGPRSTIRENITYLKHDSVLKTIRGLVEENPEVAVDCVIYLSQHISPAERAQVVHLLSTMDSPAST

IC50 (Acetyl-CoA carboxylase 2) [nM] | IC50 (Acetyl-CoA carboxylase 1) [nM] | Selectivity ratio (Homo sapiens [1]) | Selectivity ratio (Homo sapiens [2]) | SMILES
88 | 592 | – | – | CC(=O)NC(C)c1ccc(-c2ccc(Oc3ccc(OC(C)C)cc3)cc2C)c(C)c1 (stereo unspecified)
16 | 41 | – | – | CC(=O)NC(C)c1ccc(-c2ccc(Oc3cccc(Oc4ccccc4)c3)cc2)cc1 (stereo unspecified)
35 | 16 | – | – | CC(=O)NC(C)c1ccc(-c2ccc(Oc3ccc(OC(C)C)cc3)cc2C)cc1 (stereo unspecified)
881 | > 30000 | – | – | CCCOc1ccc(Oc2ccc(-c3ccc(C(C)NC(=O)COC)cc3)cn2)cc1 (stereo unspecified)
303 | 2490 | – | – | CC(=O)NC(C)c1ccc(-c2ccc(Oc3ccc(OC(C)C)cc3)cc2)c(C)c1 (stereo unspecified)
141 | 319 | – | – | CCCOc1ccc(Oc2ccc(-c3ccc(C(C)NC(=O)C4CC4)cc3)cn2)cc1 (stereo unspecified)
777 | > 30000 | – | – | CCCOc1ccc(Oc2ccc(-c3ccc([C@@H](C)NC(C)=O)cc3)cn2)cc1
202 | 47 | – | – | CCCOc1ccc(Oc2ccc(-c3ccc(C(C)NC(=O)CC)cc3)cc2)cc1 (stereo unspecified)
214 | 188 | – | – | CCCOc1ccc(Oc2ccc(-c3ccc(C(C)NC(=O)C(C)C)cc3)cc2)cc1 (stereo unspecified)
12 | 13 | – | – | CCCOc1cccc(Oc2ccc(-c3ccc(C(C)NC(C)=O)cc3)cc2)c1 (stereo unspecified)
550 | 296 | – | – | CCCOc1ccc(Oc2ccc(-c3ccc(C(C)NC(=O)C4CC4)cc3)cc2)cc1 (stereo unspecified)
945 | 39 | – | 24 | CC(=O)NC(C)c1ccc(-c2ccc(Oc3ccc(Cc4ccccc4)cc3)cc2)cc1 (stereo unspecified)
> 30000 | 89 | – | > 300 | COCCc1ccc(Oc2ccc(-c3ccc(C(C)NC(C)=O)cc3)cc2)cc1 (stereo unspecified)
18 | 110 | 6 | – | CCCOc1ccc(Oc2ccc(-c3ccc(C(C)NC(C)=O)cc3)cn2)cc1 (stereo unspecified)
2540 | > 30000 | – | – | CCCOc1ccc(Oc2ccc(-c3ccc(C(C)NC(=O)c4cn[nH]c4)cc3)cn2)cc1 (stereo unspecified)
35 | 69 | 2 | – | CCCOc1ccc(Oc2ccc(-c3ccc(C(C)NC(=O)CC)cc3)cn2)cc1 (stereo unspecified)
3100 | > 30000 | – | – | CCCOc1ccc(Oc2ccc(-c3ccc(C(C)NC(=O)OCC)cc3)cc2)cc1 (stereo unspecified)

Second part, the compound before the results:

SMILES | IC50 (Acetyl-CoA carboxylase 2) [nM] | IC50 (Acetyl-CoA carboxylase 1) [nM] | Selectivity ratio (Homo sapiens [1]) | Selectivity ratio (Homo sapiens [2])
CCCOc1ccc(Oc2ccc(-c3ccc([C@H](C)NC(C)=O)cc3)cn2)cc1 | 8 | 35 | – | –
CC(=O)NC(C)c1ccc(-c2ccc(Oc3ccc(C(=O)c4ccccc4)cc3)cc2)cc1 (stereo unspecified) | 113 | 35 | – | –
CC(=O)NC(C)c1ccc(-c2ccc(Oc3ccc(OC(C)C)cc3)nc2)cc1 (stereo unspecified) | 93 | 415 | – | –
COc1cccc(Oc2ccc(-c3ccc(C(C)NC(C)=O)cc3)cc2)c1 (stereo unspecified) | 373 | > 30000 | > 80 | –
CC(=O)NC(C)c1ccc(-c2ccc(Oc3ccc(OC(C)C)cc3)cc2)cc1 (stereo unspecified) | 33 | 17 | – | –
CCCOc1ccc(Oc2ccc(-c3ccc(C(C)NC(=O)OCC)cc3)cn2)cc1 (stereo unspecified) | 227 | 8150 | – | –
CCCOc1ccc(Oc2ccc(-c3ccc(C(C)NC(=O)C(C)C)cc3)cn2)cc1 (stereo unspecified) | 156 | 451 | – | –
CCCCC(=O)NC(C)c1ccc(-c2ccc(Oc3ccc(OCCC)cc3)nc2)cc1 (stereo unspecified) | 1510 | > 30000 | – | –
CC(=O)NC(C)c1ccc(-c2ccc(Oc3ccc(-c4c(O)ccc5c4CCCC5)cc3)cc2)cc1 (stereo unspecified) | 268 | 140 | – | –
CCOc1ccc(Oc2ccc(-c3ccc(C(C)NC(C)=O)cc3)cn2)cc1 (stereo unspecified) | 274 | > 30000 | > 100 | –
CCCOc1ccc(Oc2ccc(-c3ccc(C(C)NC(=O)COC)cc3)cc2)cc1 (stereo unspecified) | 718 | 753 | – | –
CCCOc1ccc(Oc2ccc(-c3ccc(C(C)NC(=O)CCC)cc3)cn2)cc1 (stereo unspecified) | 494 | 4200 | – | –
CCCOc1ccc(Oc2ccc(-c3ccc(C(C)NC(C)=O)cc3)cc2)cc1 (stereo unspecified) | 14 | 17 | – | –
CCCOc1ccc(Oc2ccc(-c3ccc(C(C)NC(=O)C(C)O)cc3)cc2)cc1 (racemic) | 1840 | 2060 | – | –
CCOc1cccc(Oc2ccc(-c3ccc(C(C)NC(C)=O)cc3)cc2)c1 (stereo unspecified) | 102 | 8580 | 84 | –
CCCCC(=O)NC(C)c1ccc(-c2ccc(Oc3ccc(OCCC)cc3)cc2)cc1 (stereo unspecified) | > 30000 | > 30000 | – | –
CC(=O)NC(C)c1ccc(-c2ccc(Oc3ccc(Oc4ccccc4)cc3)cc2)cc1 (stereo unspecified) | 7 | 14 | – | –
CCCOc1cccc(Oc2ccc(-c3ccc(C(C)NC(=O)c4cn[nH]c4)cc3)cc2)c1 (stereo unspecified) | 609 | 36 | – | 17
CC(=O)NC(C)c1ccc(-c2ccc(Oc3ccc(OCc4ccccc4)cc3)cc2)cc1 (stereo unspecified) | > 30000 | > 30000 | – | –
CCOc1ccc(Oc2ccc(-c3ccc(C(C)NC(C)=O)cc3)cc2)cc1 (stereo unspecified) | 119 | 1630 | 14 | –
CCCc1ccc(Oc2ccc(-c3ccc(C(C)NC(C)=O)cc3)cc2)cc1 (stereo unspecified) | 114 | 81 | – | –
CC(=O)NC(C)c1ccc(-c2ccc(Oc3cccc(Oc4ccccc4)c3)nc2)cc1 (stereo unspecified) | 32 | 49 | – | –
CCCOc1ccc(Oc2ccc(-c3ccc(C(C)NC(=O)CCC)cc3)cc2)cc1 (stereo unspecified) | > 30000 | 2770 | – | –
CC(=O)NC(C)c1ccc(-c2ccc(Oc3ccc(OCc4ccccc4)cc3)nc2)cc1 (stereo unspecified) | 117 | 58 | – | –

Source: ChEMBL document CHEMBL1156049, “Potent biphenyl- and 3-phenyl pyridine-based inhibitors of acetyl-CoA carboxylase” (Bioorg Med Chem Lett, 2009)
